# Active and inactive are the calls of the source. The calls are words filed in the database; no cut-off is given here.
# Assays:
# MCF7 [1] = assay: Induction of reactive oxygen species generation in human MCF7 cells assessed as decrease in cell viability at 10 uM in presence of N-acetyl cysteine after 48 hrs by alamarBlue assay; type: functional, cell-based
# In short: (§1)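 MCF-7 cells were seeded at 2.5×10^4 cells/mL and left to adhere. They were pre-treated 1 h with N-acetyl cysteine (1 mM) or Trolox (100 μM), then exposed to test agents for 48 h. Viability was measured by alamarBlue fluorescence as % of ethanol vehicle control. Mean of three independent experiments.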
# MCF7 [2] = assay: Induction of reactive oxygen species generation in human MCF7 cells assessed as decrease in cell viability at 5 to 20 uM in presence of N-acetyl cysteine after 48 hrs by alamarBlue assay; type: functional, cell-based; in short: as §1
# MCF7 [3] = assay: Induction of reactive oxygen species generation in human MCF7 cells assessed as decrease in cell viability at 5 to 20 uM in presence of trolox after 48 hrs by alamarBlue assay; type: functional, cell-based; in short: as §1
# MCF-10A [4] = assay: Cytotoxicity in human MCF10A cells at 5 uM at 48 hrs by alamarBlue assay; type: cell-based
# MCF-10A [5] = assay: Cytotoxicity in human MCF10A cells at 5 uM at 24 hrs by alamarBlue assay; type: cell-based
# MCF7 [6] = assay: Antiproliferative activity in human MCF7 cells assessed as cell viability after 48 hrs by alamarBlue assay; type: functional, cell-based; settings: MCF7, 48 h
# In short: (§2)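 Cells were seeded at 2.5×10^4 cells/mL and treated after 24 h with vehicle (0.1% v/v ethanol) or a dose range (0.1–20 μM) for 48 h at 37 °C in 5% CO2. Media-only blanks were subtracted, and viability is given as % of vehicle. Sextuplicate wells, three independent experiments.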
# MCF-10A [7] = assay: Cytotoxicity in human MCF10A cells at 1 uM after 24 to 48 hrs by alamarBlue assay; type: cell-based
# MCF7 [8] = assay: Cell cycle arrest in human MCF7 cells assessed as G0/G1 phase accumulation at 20 uM after 24 hrs by propidium iodide staining based flow cytometry; type: functional
# In short: (§3)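 MCF-7 cells were seeded at 1×10^5 cells/mL and treated after 24 h with 5, 10 or 20 μM or 0.1% ethanol for 24 or 48 h. Cells were pooled, fixed in ice-cold 70% ethanol at −20 °C for 24 h, then stained with RNase A and propidium iodide for 30 min at 37 °C in the dark. Flow cytometry used FL-2, ≥10,000 gated cells, and sub-G1/G0G1/G2/M were scored by DNA content. Mean ± SEM of three; one-way ANOVA with Dunnett's test.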
# MCF7 [9] = assay: Cell cycle arrest in human MCF7 cells assessed as G2/M phase accumulation at 20 uM after 24 hrs by propidium iodide staining based flow cytometry
# Bos taurus = organism: Bos taurus; assay: Induction of bovine tubulin depolymerization at 25 uM measured every 30 secs for 60 mins by spectrophotometry
# In short: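 Purified tubulin plus GTP was incubated at 37 °C with test agent or 1% ethanol vehicle. Assembly was followed as absorbance (light scattering) at 340 nm every 30 s for 60 min. Mean of three experiments run in duplicate.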
# Homo sapiens [10] = organism: Homo sapiens; assay: Disruption of microtubule network in human MCF7 cells at 20 uM after 16 hrs by immunofluorescence analysis; type: cell-based
# In short: (§4)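 MCF-7 cells were seeded at 1×10^5 cells/mL on chamber slides and treated for 16 h (vehicle 1% ethanol). Cells were fixed 20 min in 4% paraformaldehyde, permeabilised in 0.5% Triton X-100 and blocked in 5% BSA/PBST. Staining used anti-α-tubulin–FITC (DM1A) for 2 h at rt, then Alexa Fluor 488 for 1 h, with DAPI counterstain. Imaging was by confocal microscopy; three independent experiments.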
# Homo sapiens [11] = organism: Homo sapiens; assay: Binding affinity to colchicine-binding site of beta tubulin in human MCF7 cells assessed as inhibition of formation of protein-N,N'-Ethylene-bis(iodoacetamide) adduct at 40 uM after 2 hrs by Western blot method; type: cell-based
# In short: (§5)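 MCF-7 or HT-29 cells were exposed to test agent or ethanol vehicle (0.1% v/v) for 2 h, with MCF-7 seeded at 1×10^6 cells/well overnight beforehand. Selected samples then received N,N'-ethylene-bis(iodoacetamide) for a further 1.5 h. Cells were washed in cold PBS, lysed in Laemmli buffer and run on SDS-PAGE. Three independent experiments.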
# MCF7 [12] = assay: Cell cycle arrest in human MCF7 cells assessed as G2/M phase accumulation at 5 uM after 48 hrs by propidium iodide staining based flow cytometry; type: functional; in short: as §3
# MCF7 [13] = assay: Cell cycle arrest in human MCF7 cells assessed as G0/G1 phase accumulation at 10 uM after 24 hrs by propidium iodide staining based flow cytometry; type: functional; in short: as §3
# Homo sapiens [14] = organism: Homo sapiens; assay: Induction of tubulin depolymerization in human Jurkat cells at 5 to 20 uM after 4 hrs by Western blot method; type: cell-based
# In short: (§6)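 MCF-7 (1×10^6/well) or Jurkat cells were treated for 4 h with 1–20 μM or 0.1% ethanol. Cells were lysed in microtubule-preserving buffer (0.1 M PIPES pH 6.9, 2 M glycerol, 5 mM MgCl2, 2 mM EGTA, 0.5% Triton X-100, 4 μM paclitaxel) and centrifuged at 20,000g for 45 min. Soluble (supernatant) and polymer (pellet) fractions, 30 μg protein each, were immunoblotted for α-tubulin with a GAPDH loading control. Three experiments.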
# Jurkat [15] = assay: Antiproliferative activity in human Jurkat cells assessed as cell viability after 48 hrs by alamarBlue assay; type: functional, cell-based
# In short: as §2, with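 “CO2. AlamarBlue was added 5 h before the end and read as fluorescence (ex 544/em 590 nm).” for “CO2.”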
# MCF7 [16] = assay: Cell cycle arrest in human MCF7 cells assessed as G2/M phase accumulation at 10 uM after 24 hrs by propidium iodide staining based flow cytometry; type: functional; in short: as §3
# Homo sapiens [17] = organism: Homo sapiens; assay: Effect on tubulin polymerization in human Jurkat cells at 1; type: cell-based; in short: as §6
# Homo sapiens [18] = organism: Homo sapiens; assay: Binding affinity to colchicine-binding site of beta tubulin in human HT-29 cells assessed as inhibition of formation of protein-N,N'-Ethylene-bis(iodoacetamide) adduct at 40 uM after 2 hrs by Western blot method; type: cell-based; in short: as §5
# Jurkat [19] = assay: Cytotoxicity against human Jurkat cells after 24 hrs by MTT assay; type: functional, cell-based
# MCF7 [20] = assay: Cell cycle arrest in human MCF7 cells assessed as G0/G1 phase accumulation at 10 uM after 48 hrs by propidium iodide staining based flow cytometry; type: functional; in short: as §3
# MCF-10A [21] = assay: Cytotoxicity in human MCF10A cells at 10 uM after 24 to 48 hrs by alamarBlue assay; type: cell-based
# In short: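 MCF-10a cells were grown in DMEM/F12 with 5% horse serum, EGF, hydrocortisone, cholera toxin and insulin. They were treated at 1, 5, 10 or 20 μM for 48 h. Read-out was alamarBlue fluorescence, blank-subtracted and expressed as % of ethanol vehicle control. Mean of three independent experiments; unpaired two-tailed t-test.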
# Homo sapiens [22] = organism: Homo sapiens; assay: Induction of microtubule depolymerization in human MCF7 cells at 10 uM after 16 hrs by immunofluorescence analysis; type: cell-based; in short: as §4
# MCF7 [23] = assay: Induction of apoptosis in human MCF7 cells assessed as downregulation of Bcl2 expression at 10 uM after 48 hrs by Western blot method; type: functional, cell-based
# In short: (§7)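 MCF-7 cells were seeded at 5×10^5 cells/flask and exposed to 10 μM, vehicle (0.1% ethanol) or no treatment for 48 or 72 h. Cells were lysed in RIPA buffer with protease/phosphatase inhibitors, and equal protein (by BCA) was run on 12% SDS-PAGE. Blots were probed overnight at 4 °C for Bcl-2 (1:500) or Mcl-1 (1:1000), with GAPDH as loading control and ECL detection. Three independent experiments.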
# MCF7 [24] = assay: Cytotoxicity against human MCF7 cells after 24 hrs by MTT assay; type: functional, cell-based; settings: MCF7, 24 h
# MCF7 [25] = assay: Cell cycle arrest in human MCF7 cells assessed as sub G0/G1 phase accumulation at 20 uM after 48 hrs by propidium iodide staining based flow cytometry; type: functional; in short: as §3
# MCF7 [26] = assay: Cell cycle arrest in human MCF7 cells assessed as G2/M phase accumulation at 10 uM after 48 hrs by propidium iodide staining based flow cytometry; type: functional; in short: as §3
# MCF7 [27] = assay: Induction of reactive oxygen species generation in human MCF7 cells assessed as decrease in cell viability at 1 to 20 uM in presence of trolox after 48 hrs by alamarBlue assay; type: functional, cell-based; in short: as §1
# Homo sapiens [28] = organism: Homo sapiens; assay: Induction of tubulin depolymerization in human MCF7 cells at 5 to 20 uM after 4 hrs by Western blot method; type: cell-based; in short: as §6
# MCF7 [29] = assay: Induction of apoptosis in human MCF7 cells assessed as downregulation of Mcl-1 expression at 10 uM after 72 hrs by Western blot method; type: functional, cell-based; in short: as §7
# MCF7 [30] = assay: Induction of reactive oxygen species generation in human MCF7 cells assessed as decrease in cell viability at 1 to 20 uM in presence of N-acetyl cysteine after 48 hrs by alamarBlue assay; type: functional, cell-based; in short: as §1
# MCF7 [31] = assay: Cell cycle arrest in human MCF7 cells assessed as G2/M phase accumulation at 5 uM after 24 hrs by propidium iodide staining based flow cytometry; type: functional; in short: as §3
# MCF7 [32] = assay: Cell cycle arrest in human MCF7 cells assessed as sub G0/G1 phase accumulation at 10 uM after 48 hrs by propidium iodide staining based flow cytometry; type: functional; in short: as §3
# Homo sapiens [33] = organism: Homo sapiens; assay: Effect on tubulin polymerization in human MCF7 cells at 1; type: cell-based; in short: as §6
# MCF7 [34] = assay: Cell cycle arrest in human MCF7 cells assessed as G0/G1 phase accumulation at 20 uM after 48 hrs by propidium iodide staining based flow cytometry; type: functional; in short: as §3
# MCF7 [35] = assay: Cell cycle arrest in human MCF7 cells assessed as G2/M phase accumulation at 20 uM after 48 hrs by propidium iodide staining based flow cytometry
smiles,measurement,setting,value
COc1ccc(OC)c(C(=O)/C(C)=C/c2ccc(N(C)C)cc2)c1,Activity,MCF7 [1],inactive
COc1cc(OC)c(OC)cc1/C=C/C(=O)N1CCC=CC1=O,Activity,MCF7 [2],inactive
same,Activity,MCF7 [3],inactive
same,Activity,MCF-10A [4],> 80%
same,Activity,MCF-10A [5],> 90%
same,IC50,MCF7 [6],3.4 µM
same,Activity,MCF-10A [7],Non-Toxic
COc1cccc(/C=C/C(=O)N2CCC=CC2=O)c1,Activity,MCF-10A [4],> 80%
same,Activity,MCF-10A [5],> 90%
same,IC50,MCF7 [6],7.5 µM
same,Activity,MCF-10A [7],Non-Toxic
COc1cc(/C=C/C(=O)N2CCC=CC2=O)cc(OC)c1OC [PIPLARTINE],Activity,MCF7 [8],15%
same,Activity,MCF7 [9],12%
same,Activity,Bos taurus,Active
same,Activity,Homo sapiens [10],Active
same,inhibition,Homo sapiens [11],inactive
same,Activity,MCF7 [12],6%
same,Activity,MCF7 [13],16%
same,Activity,Homo sapiens [14],Active
same,IC50,Jurkat [15],1.4 µM
same,IC50,MCF7 [6],1.2 µM
same,Activity,MCF7 [16],16%
same,Activity,Homo sapiens [17],inactive
same,inhibition,Homo sapiens [18],inactive
same,IC50,Jurkat [19],5 µM
same,Activity,MCF7 [20],21%
same,Activity,MCF-10A [21],90%
same,Activity,Homo sapiens [22],Active
same,Activity,MCF7 [23],Active
same,IC50,MCF7 [24],8 µM
same,Activity,MCF7 [25],4.9%
same,Activity,MCF7 [26],15%
same,Activity,MCF7 [27],Active
same,Activity,Homo sapiens [28],Active
same,Activity,MCF7 [29],Active
same,Activity,MCF7 [30],inactive
same,Activity,MCF7 [31],13%
same,Activity,MCF7 [32],4.3%
same,Activity,Homo sapiens [33],inactive
same,Activity,MCF7 [34],19%
same,Activity,MCF7 [35],10%
COc1cc(/C=C/C(=O)c2ccccc2)cc(OC)c1OC,Activity,MCF7 [1],inactive
COc1ccc(/C=C(\C)C(=O)c2cc(OC)c(OC)c(OC)c2)cc1O,Activity,MCF7 [1],inactive

# — ChEMBL document CHEMBL4041479, “Piperlongumine (piplartine) and analogues: Antiproliferative microtubule-destabilising agents” (Eur J Med Chem, 2017)
